Laboratory results as given in article PMC5400702 (European journal of nuclear medicine and molecular imaging, 2017).
“And” between values parts separate entries of the source, which are not always exact repeats. Equal values may be shown once. Read-outs that look alike come from different tables or passages of the source.

Columns and labels:
α7 nAChRs [1] = target: T1, α7 nAChRs (Macaca mulatta, UniProt Q866A2); assay type: in vivo; settings: 2TCM, rhesus monkey; for K1: average across all subjects and gray matter regions
T1 sequence (Q866A2 23-502): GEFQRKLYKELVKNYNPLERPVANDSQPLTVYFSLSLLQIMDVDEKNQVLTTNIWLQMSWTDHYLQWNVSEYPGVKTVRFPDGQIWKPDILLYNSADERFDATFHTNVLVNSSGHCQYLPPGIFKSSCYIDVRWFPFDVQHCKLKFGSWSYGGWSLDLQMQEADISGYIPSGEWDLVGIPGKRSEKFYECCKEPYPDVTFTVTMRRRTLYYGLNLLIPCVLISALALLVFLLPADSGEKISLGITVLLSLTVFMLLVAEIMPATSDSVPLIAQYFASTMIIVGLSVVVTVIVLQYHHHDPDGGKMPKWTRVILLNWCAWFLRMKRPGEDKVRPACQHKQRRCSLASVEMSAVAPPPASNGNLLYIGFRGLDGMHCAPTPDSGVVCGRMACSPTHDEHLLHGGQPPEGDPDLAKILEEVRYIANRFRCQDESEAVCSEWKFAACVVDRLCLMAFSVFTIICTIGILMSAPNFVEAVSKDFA

[2] = assay type: in vivo, Macaca mulatta; settings: arterial plasma, 120 min post-injection, averaged across subjects, rhesus monkey
Plasma free fraction [3] = assay type: in vitro ADME, Macaca mulatta; settings: rhesus monkey plasma, ultrafiltration
Summary of the method: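 Plasma from arterial samples of anesthetized rhesus monkeys during radiotracer PET scans was tested. Free fraction was measured by ultrafiltration in triplicate for each scan.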

α7 nAChRs [4] = settings: full agonist ref 16, 17; cited from earlier work
α7 nAChRs [5] = target: T1, α7 nAChRs; assay: [18F]ASEM PET blocking scans with nicotine, varenicline and cold ASEM; settings: for receptor occupancy: Lassen plot
α7 nAChRs [6] = target: T2, α7 nAChRs (Homo sapiens, UniProt P36544); assay: [18F]ASEM PET imaging in human brain, kinetic modeling and test-retest; assay type: in vivo; settings: for K1 / VT / VT/fp: humans n=6; for VT TRV / VT/fp TRV: humans n=4
T2 sequence (P36544 23-502): as the sequence (Q866A2 23-502) above, with S171N, K186R, M373V, A376V counted along it

[7] = Parent [18F]ASEM in human arterial plasma; assay type: in vivo; settings: for parent [18F]ASEM fraction of radioactivity in plasma: human arterial plasma
Summary of the method: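 Six healthy volunteers (5 M, 1 F; 26–51 y) received 317±87 MBq radiotracer as a 1-min slow bolus into a forearm vein. Manual radial-artery samples were taken over 180 min post-injection. Plasma was analysed by HPLC for parent fraction, giving the metabolite-corrected arterial input function, expressed as SUV.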

Plasma free fraction [8] = assay type: in vitro ADME, human
α7 nAChRs [9] = target: T2, α7 nAChRs; settings: two subjects, initial [18F]ASEM human study ref 11; cited from earlier work
[10] = 0.33 mg/kg varenicline, one value per animal (two animals)
[11] = 0.24 mg/kg nicotine, averaged across regions, one value per animal (two animals)

O=S1(=O)c2ccc([18F])cc2-c2ccc(N3CCN4CCC3CC4)cc21 [[^18F]DBT-10]
K1 (α7 nAChRs [1]): 0.66±0.11 mL/cm^3·min^−1 | k2 (α7 nAChRs [1]): 0.024 ± 0.010 min⁻¹ | parent fraction of total plasma radioactivity [2]: 30% | free fraction (fP) in plasma (Plasma free fraction [3]): 18.3±3.9%

c1cnc2cc3c(cc2n1)[C@@H]1CNC[C@H]3C1 [varenicline]
Ki (α7 nAChRs [4]): 0.322 µM | change of [18F]ASEM VT (α7 nAChRs [5]; [10]): −2.6±6.2% and 5.2±16.9% | change of [18F]ASEM VT/fP (α7 nAChRs [5]; [10]): −1.6±5.5% and −5.4±15.2%

O=S1(=O)c2cc(N3CCN4CCC3CC4)ccc2-c2cccc([18F])c21 [[^18F]ASEM]
K1 (α7 nAChRs [1]): 0.59±0.14 mL/cm^3·min^−1 | k2 (α7 nAChRs [1]): 0.022 ± 0.010 min⁻¹ | parent fraction of total plasma radioactivity [2]: 16% | free fraction (fP) in plasma (Plasma free fraction [3]): 14.9±1.1% | K1 (α7 nAChRs [6]; 1TCM, Caudate): 0.33±0.03 mL/cm^3 per min | VT (α7 nAChRs [6]; 1TCM, Caudate): 22.4±3.9 mL/cm^3 | K1 (α7 nAChRs [6]; 1TCM, Cerebellum): 0.36±0.08 mL/cm^3 per min | VT (α7 nAChRs [6]; 1TCM, Cerebellum): 20.0±3.2 mL/cm^3 | K1 (α7 nAChRs [6]; 1TCM, Frontal Cortex): 0.35±0.07 mL/cm^3 per min | VT (α7 nAChRs [6]; 1TCM, Frontal Cortex): 24.7±3.0 mL/cm^3 | K1 (α7 nAChRs [6]; 1TCM, Hippocampus): 0.26±0.04 mL/cm^3 per min | VT (α7 nAChRs [6]; 1TCM, Hippocampus): 21.7±2.3 mL/cm^3 | K1 (α7 nAChRs [6]; 1TCM, Occipital Cortex): 0.37±0.06 mL/cm^3 per min | VT (α7 nAChRs [6]; 1TCM, Occipital Cortex): 25.6±3.1 mL/cm^3 | K1 (α7 nAChRs [6]; 1TCM, Putamen): 0.39±0.10 mL/cm^3 per min | VT (α7 nAChRs [6]; 1TCM, Putamen): 25.8±3.6 mL/cm^3 | VT (α7 nAChRs [6]; 1TCM, Temporal Cortex): 26.1±3.7 mL/cm^3 | K1 (α7 nAChRs [6]; 1TCM, Thalamus): 0.38±0.08 mL/cm^3 per min | VT (α7 nAChRs [6]; 1TCM, Thalamus): 26.6±3.3 mL/cm^3 | underestimation of VT with truncated data (α7 nAChRs [6]; 60 min of data vs 180 min, humans): 7.4±5.1% | underestimation of VT with truncated data (α7 nAChRs [6]; 90 min of data vs 180 min, humans): 5.5±3.8% | underestimation of VT with truncated data (α7 nAChRs [6]; 120 min of data vs 180 min, humans): 4.2±2.6% | test-retest variability of VT (α7 nAChRs [6]; MA1, 120 min of data, four human subjects, all regions): 11.7±9.8% | VT TRV (α7 nAChRs [6]; MA1, Caudate): 12.5±8.1% | VT/fp TRV (α7 nAChRs [6]; MA1, Caudate): 6.8±7.4% | VT (α7 nAChRs [6]; MA1, Caudate): 21.6±2.6 mL/cm^3 | VT/fp (α7 nAChRs [6]; MA1, Caudate): 288±72 mL/cm^3 | VT TRV (α7 nAChRs [6]; MA1, Cerebellum): 13.4±7.6% | VT/fp TRV (α7 nAChRs [6]; MA1, Cerebellum): 7.8±6.2% | VT (α7 nAChRs [6]; MA1, Cerebellum): 19.6±2.5 mL/cm^3 | VT/fp (α7 nAChRs [6]; MA1, Cerebellum): 259±57 mL/cm^3 | VT TRV (α7 nAChRs [6]; MA1, Frontal Cortex): 11.0±11.4% | VT/fp TRV (α7 nAChRs [6]; MA1, Frontal Cortex): 10.2±7.7% | VT (α7 nAChRs [6]; MA1, Frontal Cortex): 24.6±2.7 mL/cm^3 | VT/fp (α7 nAChRs [6]; MA1, Frontal Cortex): 326±66 mL/cm^3 | VT TRV (α7 nAChRs [6]; MA1, Hippocampus): 10.9±8.4% | VT/fp TRV (α7 nAChRs [6]; MA1, Hippocampus): 8.0±7.8% | VT (α7 nAChRs [6]; MA1, Hippocampus): 21.7±2.1 mL/cm^3 | VT/fp (α7 nAChRs [6]; MA1, Hippocampus): 287±58 mL/cm^3 | VT TRV (α7 nAChRs [6]; MA1, Occipital Cortex): 10.5±10.5% | VT/fp TRV (α7 nAChRs [6]; MA1, Occipital Cortex): 9.9±8.4% | VT (α7 nAChRs [6]; MA1, Occipital Cortex): 25.7±2.7 mL/cm^3 | VT/fp (α7 nAChRs [6]; MA1, Occipital Cortex): 339±70 mL/cm^3 | VT TRV (α7 nAChRs [6]; MA1, Putamen): 12.0±8.1% | VT/fp TRV (α7 nAChRs [6]; MA1, Putamen): 7.8±7.5% | VT (α7 nAChRs [6]; MA1, Putamen): 25.4±3.0 mL/cm^3 | VT/fp (α7 nAChRs [6]; MA1, Putamen): 335±66 mL/cm^3 | VT TRV (α7 nAChRs [6]; MA1, Temporal Cortex): 11.8±10.1% | VT/fp TRV (α7 nAChRs [6]; MA1, Temporal Cortex): 9.1±7.8% | VT (α7 nAChRs [6]; MA1, Temporal Cortex): 25.8±3.2 mL/cm^3 | VT/fp (α7 nAChRs [6]; MA1, Temporal Cortex): 342±75 mL/cm^3 | VT TRV (α7 nAChRs [6]; MA1, Thalamus): 11.0±6.4% | VT/fp TRV (α7 nAChRs [6]; MA1, Thalamus): 6.9±7.8% | VT (α7 nAChRs [6]; MA1, Thalamus): 25.9±2.9 mL/cm^3 | VT/fp (α7 nAChRs [6]; MA1, Thalamus): 343±75 mL/cm^3 | test-retest variation of VT/fP (α7 nAChRs [6]; MA1, four human subjects, all regions): 9.3±7.3% | peak SUV in brain (α7 nAChRs [6]; human brain): 3.0–4.5 SUV | time of peak radioactivity concentration in brain (α7 nAChRs [6]; human brain, post-injection): 20 to 30 min | pharmacological effects following administration (α7 nAChRs [6]; humans, administered mass 132±185 ng): No detectable pharmacological effects | VT higher than previously reported values (α7 nAChRs [6]; humans, compared with ref 11): roughly 15% | parent [18F]ASEM fraction of radioactivity in plasma ([7]; 60 min after injection): 27.5±7.9% | parent [18F]ASEM fraction of radioactivity in plasma ([7]; 180 min post-injection): 8.8±1.6% | time of peak of parent [18F]ASEM curve in arterial plasma ([7]; humans): 1.25 min | SUV of parent [18F]ASEM curve in arterial plasma at end of scans ([7]; humans, 180 min post-injection): 0.47±0.08 SUV | peak SUV of parent [18F]ASEM curve in arterial plasma ([7]; humans, at 1.25 min): 4.4±1.2 SUV | test-retest variation of plasma free fraction (fP) (Plasma free fraction [8]; four human subjects): −5.3±18.0% | fP (Plasma free fraction [8]; human plasma): 7.7±1.3% | test-retest variability of VT (α7 nAChRs [9]): 10.8±5.1% | VND (α7 nAChRs [5]; estimated from Lassen plots, one value per animal (two animals)): 25.3 mL/cm^3 and 16.0 mL/cm^3

CN1CCC[C@H]1c1cccnc1 [nicotine]
change of [18F]ASEM VT (α7 nAChRs [5]; [11]): −0.1±6.7% and 5.3±9.1% | change of [18F]ASEM VT/fP (α7 nAChRs [5]; [11]): −7.2±6.2% and −3.0±8.4%

O=S1(=O)c2cc(N3CCN4CCC3CC4)ccc2-c2cccc(F)c21 [ASEM]
receptor occupancy (α7 nAChRs [5]; 0.67 mg/kg cold ASEM, one animal): 18.8% and 19% | receptor occupancy (α7 nAChRs [5]; 1.24 mg/kg cold ASEM, two animals): 36.7% and 40.2% and 37–40%
